The source made the active and inactive calls. No cut-off for these calls is given here.
Key:
[1] = Inhibition of Bacillus stearothermophilus alpha-glucosidase assessed as p-nitrophenol release by colorimetry; design: species or system Geobacillus stearothermophilus
Procedure, shortened: (§1)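 Colorimetric assay with p-nitrophenyl α-D-glucoside substrate at 1.0 mM final. Enzyme at 0.1 U/mL final for S. cerevisiae α-glucosidase and 0.3 U/mL final for B. stearothermophilus α-glucosidase. Run in triplicate (n = 3), with 1-deoxynojirimycin as standard; IC50 determined.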

[2] = Inhibition of Saccharomyces cerevisiae alpha-glucosidase assessed as p-nitrophenol release by colorimetry; procedure, shortened: as §1
[3] = Cytotoxicity against HuCCa1 cells after 4 days by MTT assay; format: functional, cell-based; settings: Homo sapiens, HuCC-A1, 96 h
Procedure, shortened: (§2)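 MTT read-out of viability in human HepG2, HuCCA-1 and A549 cancer cell lines, with doxorubicin as reference drug; IC50 values determined.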

Aromatase = target: T1, Aromatase (Homo sapiens, UniProt P11511); experiment: Inhibition of aromatase
T1 sequence (P11511 whole entry): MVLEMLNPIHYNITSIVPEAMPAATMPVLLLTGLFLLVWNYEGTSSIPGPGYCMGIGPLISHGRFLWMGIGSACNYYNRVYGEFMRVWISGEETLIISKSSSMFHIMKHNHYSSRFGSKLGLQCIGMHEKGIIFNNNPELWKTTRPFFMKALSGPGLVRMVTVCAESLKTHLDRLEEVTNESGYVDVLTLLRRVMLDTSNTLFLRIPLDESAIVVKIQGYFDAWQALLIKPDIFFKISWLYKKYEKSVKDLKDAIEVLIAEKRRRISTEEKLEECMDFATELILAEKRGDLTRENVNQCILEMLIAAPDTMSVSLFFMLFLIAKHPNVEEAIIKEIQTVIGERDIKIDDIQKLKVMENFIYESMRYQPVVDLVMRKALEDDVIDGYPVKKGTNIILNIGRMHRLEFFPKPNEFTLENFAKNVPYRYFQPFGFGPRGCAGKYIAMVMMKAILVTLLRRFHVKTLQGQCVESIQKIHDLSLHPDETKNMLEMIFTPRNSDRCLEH

MOLT-3 = experiment: Cytotoxicity against human MOLT3 cells by XTT assay; format: functional, cell-based
Procedure, shortened: (§3)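 XTT read-out of viability in human MOLT-3 and HL-60 cell lines, with doxorubicin as reference drug; IC50 values determined.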

A549 [4] = experiment: Cytotoxicity against human A549 cells after 4 days by MTT assay; format: functional, cell-based; settings: A549, 96 h; procedure, shortened: as §2
HepG2 = experiment: Cytotoxicity against human HepG2 cells after 4 days by MTT assay; format: functional, cell-based; settings: HepG2, 96 h; procedure, shortened: as §2
HL-60 = experiment: Cytotoxicity against human HL60 cells by XTT assay; format: functional, cell-based; procedure, shortened: as §3
A549 [5] = experiment: Cytotoxicity against human A549 cells at 240 uM after 4 days by MTT assay; format: functional, cell-based
HuCC-A1 = experiment: Cytotoxicity against HuCCa1 cells at 240 uM after 4 days by MTT assay; format: functional, cell-based; settings: Homo sapiens

| IC50 [1] | IC50 [2] | IC50 (Aromatase) | SMILES | IC50 [3] | IC50 (MOLT-3) | IC50 (A549 [4]) | IC50 (HepG2) | IC50 (HL-60) | Activity (A549 [5]) | Activity (HuCC-A1) |
| --- | --- | --- | --- | --- | --- | --- | --- | --- | --- | --- |
| 0.45 µM | 222 µM | – | OC[C@H]1NC[C@H](O)[C@@H](O)[C@@H]1O [DUVOGLUSTAT] | – | – | – | – | – | – | – |
| 1060 µM | 465 µM | > 100 µM | O=C(OC[C@@H](O)[C@@H](O)COC(=O)/C(Cc1ccc(O)cc1)=N\O)/C(Cc1ccc(O)cc1)=N\O [ASPERGILLUSOL A] | 50 µM | 19 µM | 74 µM | > 105 µM | – | – | – |
| – | – | – | O=C(OC[C@@H](OC(=O)c1ccccc1)[C@@H](COC(=O)c1ccccc1)OC(=O)c1ccccc1)c1ccccc1 | – | – | – | 29 µM | 44 µM | inactive | inactive |
| – | – | – | COc1cccc2c1C(=O)c1c(O)c3c(c(O)c1C2=O)C[C@@](O)(C(=O)CO)C[C@@H]3O[C@H]1C[C@H](N)[C@H](O)[C@H](C)O1 [DOXORUBICIN] | 0.64 µM | 0.04 µM | – | 0.37 µM | – | – | – |

— ChEMBL document CHEMBL1154351, “Aspergillusol A, an alpha-glucosidase inhibitor from the marine-derived fungus Aspergillus aculeatus” (J Nat Prod, 2009)
